Published values collected from several papers.
Compare with care: the assays were run in different laboratories.
Target: Insulin receptor-related protein (INSRR, Homo sapiens, UniProt P14616)

SMILES | read-out | technique | tested at | remaining binding [%]
COc1cnc(Nc2cccc(S(N)(=O)=O)c2)nc1N1CCN(c2ccccc2)CC1 | binding | competition with immobilised ligand | 1 µM | 100
O=C(NCCCN1CCOCC1)c1ccc(Nc2ncc(Cl)c(-c3ccc(Cl)s3)n2)cc1 | binding | competition with immobilised ligand | 1 µM | 59
N[C@H]1CCN(c2nccc(-c3cnn4ncccc34)n2)C1 | binding | – | 1 µM | 97
CNC(=O)[C@@H]1CC[C@@H](n2c(-c3ccc4cnccc4c3)nc3ccc(C(=O)NCc4cccc(C(N)=O)c4)cc32)C1 | binding | competition with immobilised ligand | 1 µM | 92
O=C(c1ccc(Nc2nccc(-c3cc4ccccc4s3)n2)cc1)N1CCC(N2CCCC2)CC1 | binding | competition with immobilised ligand | 1 µM | 99
CCOCCn1cc(C(=O)Nc2ccc(-n3nc(-c4cccnc4)cc3C(F)(F)F)cn2)ccc1=O | cell-free assay | competition with immobilised ligand | 1 µM | 100
Nc1ncc2c(n1)-c1c([nH]c3ccc(C#CC4CC4)cc13)CCCC2 | binding | competition with immobilised ligand | 1 µM | 98
CCN1CCN(Cc2ccc(C(=O)Nc3ccc(C)c(Oc4ccc5c(c4)CC(=O)N5)c3)cc2C(F)(F)F)CC1 | binding | competition with immobilised ligand | 1 µM | 93
COc1ccnn2ncc(-c3ccnc(N(C)C)n3)c12 | binding | – | 1 µM | 99
O=C(NCCCC1CCCCC1)c1ccc(CNC(=O)c2cnn(-c3ccccc3)c2C(F)(F)F)cc1 | cell-free assay | competition with immobilised ligand | 0.1 µM | 100
CC1CCCN1c1nccc(-c2cnn3ncccc23)n1 (stereo not shown) | binding | – | 1 µM | 100
NS(=O)(=O)c1cc(NC(=O)C2(c3ccccc3Cl)CC2)ccc1Oc1cccc(Cl)c1 | cell-free assay | competition with immobilised ligand | 1 µM | 95
COc1ncc2cc3ccccc3nc2c1C#N | cell-free assay | competition with immobilised ligand | 5 µM | 100
Cc1nc(C2CCN(C(=O)c3ccc(OC(F)(F)F)cc3N)CC2)c2ncc(N3CCN(C)CC3)cc2n1 | cell-free assay | competition with immobilised ligand | 1 µM | 100
C[C@H]1CCN(c2nccc(-c3cnn4ncccc34)n2)C1 | binding | – | 1 µM | 98
O=C1CCc2cc(Nc3cc(OC4CCOCC4)c([N+](=O)[O-])cc3Cl)ccc2N1 | cell-free assay | competition with immobilised ligand | 1 µM | 100
F[C@@H]1CCN(c2nccc(-c3cnn4ncccc34)n2)C1 | binding | – | 1 µM | 100
O=C(c1ccc(Nc2ncc(Cl)c(-c3cc4ccccc4s3)n2)cc1)N1CCC(N2CCCC2)CC1 | binding | competition with immobilised ligand | 1 µM | 25
CNC(=O)Nc1ccc2c(c1)CC[C@@]21OC(=O)N(CC(=O)N(Cc2ccc(F)cc2)[C@@H](C)C(F)(F)F)C1=O | cell-free assay | competition with immobilised ligand | 1 µM | 96
O=C(NCC1CCOCC1)c1n[nH]cc1NC(=O)c1c(F)cccc1F | binding | competition with immobilised ligand | 1 µM | 88
CN(C)c1nccc(-c2cnc3ncccn23)n1 | binding | – | 1 µM | 82
C=CC(=O)N1CCC(C(=O)NCC(=O)N2CCN(c3nc(-c4cnc(N)nc4C(F)F)nc(N4CCOCC4)n3)CC2)CC1 | binding | competition with immobilised ligand | 1 µM | 96
